Bioassay records: PubChem BioAssay, several laboratories
Beta apoptosis = inhibitors of cytokine-induced beta cell apoptosis, primary screen, luminescence | protection from apoptosis, % (test concentration not listed) | INS-1E cytokine-induced death, ATP luminescence, 48 h; percent of positive-control rescue, neutral wells zero | actives 0.8% (n = 300,000);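 active means Every replicate reaches about 75%, or at least half do and their mean reaches it too, limit read from the data; inconclusive means At least half of replicates reach the limit but their mean does not; inactive means Under half of replicates reach the limit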;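 further: higher means more ATP so stronger rescue from cytokine killing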
T cruzi inh = inhibitors of intracellular T. cruzi growth, primary screen, luminescence, NIH3T3 host cells | T. cruzi beta-gal in NIH3T3, 90 h | actives 1.4% (n = 300,000) | inhibition, % (concentration not given with the values);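 active means mean inhibition across valid replicates above about 55%, limit read from the data; inconclusive means mean below that limit but half or more replicates reach it; inactive means mean below it, under half of replicates reach it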;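 further: signal also drops with host cell toxicity which is not excluded here; higher percent means less beta-gal luminescence so fewer parasites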
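Test system: β-gal T. cruzi (Tulahuen C4) inside NIH/3T3 cells / Quantity: 5,000 cells/well / Measured by: luminescence from GalScreen with 0.05% NP40, read after 60 min / Medium: DMEM plus 2% FBS / Measure: parasite load inhibition, % / Reagent: Tulahuen C4 trypomastigotes, 5000/well / Schedule: co-culture of at least 90 h after 3 h attachment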
CSC inhib = cancer stem cell viability inhibitors, primary screen, luminescence; cancer stem cell-like cells viability; inhibition, % at 7.5 µM; actives 1.1% (n = 300,000); AID 2717, 2010; in the data active means inhibition above about 75%; inconclusive means no clear call, values can overlap the other calls; tested in HMLE shEcad cells
NR3A LBD binder = binders of NR3A ligand-binding domain, primary screen, biophysical, differential scanning fluorimetry, uHTS; Glutamate receptor ionotropic, NMDA 3A (GRIN3A) ligand-binding domain; Tm shift relative to glycine control, % at 25 µM; NR3A LBD differential scanning fluorimetry, Tm shift; 0% = protein alone, 100% = glycine-bound protein; actives 2.5% (n = 340,000); AID 1259313, 2017;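 active means melting temperature shift of at least 10% of the positive control shift, at one fixed dose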
PREPL inhibitor = PREPL enzyme inhibitors, primary screen, biochemical, fluorescence polarization | Prolyl endopeptidase-like (Homo sapiens), Q4J6C6 | recombinant PREPL, fluorescence polarization activity-based probe | inhibition, % at 5.96 µM | actives 0.68% (n = 320,000) | AID 2751, 2010; in the data active means inhibition above about 43%
Target sequence (Q4J6C6 whole entry, looked up): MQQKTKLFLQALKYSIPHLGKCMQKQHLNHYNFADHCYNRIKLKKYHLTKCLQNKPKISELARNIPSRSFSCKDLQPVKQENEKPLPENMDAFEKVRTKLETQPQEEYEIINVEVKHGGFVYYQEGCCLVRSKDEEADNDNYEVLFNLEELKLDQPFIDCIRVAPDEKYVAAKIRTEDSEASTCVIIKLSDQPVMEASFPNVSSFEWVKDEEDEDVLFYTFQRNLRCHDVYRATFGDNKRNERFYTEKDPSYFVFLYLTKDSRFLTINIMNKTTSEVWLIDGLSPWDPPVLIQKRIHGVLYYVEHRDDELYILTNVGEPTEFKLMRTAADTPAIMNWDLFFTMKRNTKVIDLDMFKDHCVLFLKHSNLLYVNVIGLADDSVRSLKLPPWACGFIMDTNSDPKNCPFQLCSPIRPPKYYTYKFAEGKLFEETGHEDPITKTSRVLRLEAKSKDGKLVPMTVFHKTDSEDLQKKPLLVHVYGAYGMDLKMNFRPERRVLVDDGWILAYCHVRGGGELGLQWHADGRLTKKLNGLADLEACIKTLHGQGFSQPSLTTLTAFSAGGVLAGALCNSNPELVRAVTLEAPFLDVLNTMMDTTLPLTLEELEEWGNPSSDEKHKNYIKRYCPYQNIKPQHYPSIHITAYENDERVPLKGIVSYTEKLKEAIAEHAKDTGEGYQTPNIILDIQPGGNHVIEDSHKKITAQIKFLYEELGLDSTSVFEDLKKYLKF
CHOP inhibitor = inhibitors of CHOP promoter induction, primary screen, cell-based, unfolded protein response, luciferase reporter; AID 2732, 2010; actives 3.8% (n = 220,000); inhibition, % at 10 µM; CHO-K1 CHOP-promoter luciferase, tunicamycin-induced, 15-18 h;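 active means compounds that reduced the stress-induced luciferase reporter signal by more than about 70% of percent inhibition, limit read from the data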
Numbers stand for hits; 0 = inactive; ? = inconclusive; - = no result given. Compounds with a hit are over-represented: about 6.7% of the library has one in this group of screens.

SMILES	Beta apoptosis	T cruzi inh	CSC inhib	NR3A LBD binder	PREPL inhibitor	CHOP inhibitor
COc1ccc(CCNC(=O)CN(c2ccccc2OC)S(=O)(=O)c2ccc(C)cc2)cc1	-	60	0	0	0	-
O=C(Nc1cccc(NC(=O)c2c(F)cccc2F)n1)c1c(F)cccc1F	0	0	0	0	0	-
CSc1nc(Oc2ccc(F)cc2)c2ccccc2n1	0	0	0	0	0	0
O=[N+]([O-])c1ccc(Cl)cc1N/N=C/c1ccncc1	0	0	0	0	0	-
Cc1cc(C)c(CSc2ncc(-c3ccc([N+](=O)[O-])cc3)[nH]2)c(C)c1	0	58	0	12	0	75
Cc1nc2c(C#N)c[nH]n2c(=O)c1CCO	0	0	0	0	0	0
O=C(O)C1CCC(CNS(=O)(=O)c2ccccc2)CC1 (stereo unspecified)	0	0	0	0	0	-
N#C/C(=C/c1ccc2c(c1)OCO2)C(=O)NCCc1c[nH]c2ccccc12	0	0	0	0	0	0
CC1(C)CC1C(=O)Nc1ccc([N+](=O)[O-])cc1Br (stereo unspecified)	0	0	0	12	0	0
Cc1ccc(Nc2ncnc3ccccc23)cc1	0	0	-	0	0	0
Cc1ccc(NC(=O)c2ccc(-c3nn(C)c(=O)c4ccccc34)cc2)cc1	0	0	0	0	0	74
c1ccc(-c2nc3nonc3nc2-c2ccccc2)cc1	135	0	0	0	0	85
Cn1c(SCc2ccc(Cl)cc2)nc(C(F)(F)F)cc1=O	0	0	0	0	0	73
CN(C1=C(N2CCCCC2)C(=O)c2ccccc2C1=O)c1ccccc1	-	0	-	0	0	71
CN(C)CCN(C)Cc1ccccc1Sc1cccc2ccccc12	0	0	-	0	0	0
CC1(C)CC(=O)C(C=NCC2CCNCC2)=C(O)C1	0	0	0	0	0	72.3
O=[N+]([O-])c1cccc(C=NNc2ccccc2)c1	-	-	-	34	-	-
Cc1cc(C(=O)N/N=C/c2c(C)[nH]c3ccccc23)n[nH]1	0	0	0	0	0	0
CCCCOc1cccc(C2/C(=C(\O)c3ccc4c(c3)OCCO4)C(=O)C(=O)N2CCN2CCOCC2)c1 (stereo unspecified)	0	0	0	0	0	-
CC(=O)Nc1ccc(OS(=O)(=O)c2c(C)cc(C)cc2C)cc1	0	0	0	0	0	0
Cc1cc2c(cc1C)NC(c1c(C)n(C)n(-c3ccccc3)c1=O)C1=C(CC(C)(C)CC1=O)N2 (stereo unspecified)	0	55	-	0	0	0
CCOC(=O)c1oc2ccc(CNC3CCCCC3)c(Cl)c2c1C	-	74.1	-	0	0	0
O=C(Cc1csc(-c2ccccc2)n1)Nc1ccc(C(F)(F)F)cc1	0	0	0	13.3	0	82.6
Cc1cccc(NC(=O)CSCC(=O)Nc2cc(Cl)ccc2N2CCN(C)CC2)c1	0	59	0	0	0	-
Cc1ccc(S(=O)(=O)N2CCCCC2)cc1NC(=O)Cn1cnnn1	0	0	0	0	0	0
SMILES	Beta apoptosis	T cruzi inh	CSC inhib	NR3A LBD binder	PREPL inhibitor	CHOP inhibitor
O=C(N/N=C/c1cc2c(cc1[N+](=O)[O-])OCO2)c1ccc2c(c1)OCO2	0	0	0	0	0	-
CC(=O)O[C@H]1CC[C@H]2[C@@H]3CCc4cc(O)ccc4[C@H]3CC[C@]12C	0	0	0	0	0	76
CC1Cc2cc(-c3csc(N)n3)ccc2O1 (stereo unspecified)	0	0	0	0	0	-
O=C(CSc1nnc(NC(=O)c2ccccc2Cl)s1)Nc1ccc2c(c1)oc1ccccc12	0	0	0	-	0	71
O=C(CSc1ncc(-c2ccccc2)n1C1CCCC1)N1CCc2ccccc21	0	64	0	0	0	75
Cc1ccc(Sc2cnc3ccccc3n2)cc1	0	0	0	0	0	86
CCCC(=O)O[C@H]1C[C@@H](C)N(C(=O)c2ccccc2)c2ccc(C)cc21	0	0	0	0	0	74
